Experimental data reported in ChEMBL document CHEMBL4130443, “Targeting breast cancer stem cells by novel HDAC3-selective inhibitors” (Eur J Med Chem, 2017).

Tests used:
[1] = biological target: Histone deacetylase 5 (Homo sapiens) (UniProt Q9UQL6); assay: Inhibition of human HDAC5 at 1 uM using Boc-Lys(trifluoroacetyl)-AMC substrate
Method in brief: (§1)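 Isoform profiling run by a commercial vendor with compounds at 1 µM. Values are percent inhibition, each the average of two determinations.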

[2] = biological target: Histone deacetylase 3/Nuclear receptor corepressor 2 (HDAC3/NCoR2) (Homo sapiens, UniProt O15379); assay: Inhibition of human HDAC3/NCOR2 using p53 (379 to 382 residues) derived fluorogenic peptide RHKKAc; assay type: protein-complex assay
Chain of Histone deacetylase 3/Nuclear receptor corepressor 2 (HDAC3/NCoR2) (O15379 whole entry, the tested form may be a part): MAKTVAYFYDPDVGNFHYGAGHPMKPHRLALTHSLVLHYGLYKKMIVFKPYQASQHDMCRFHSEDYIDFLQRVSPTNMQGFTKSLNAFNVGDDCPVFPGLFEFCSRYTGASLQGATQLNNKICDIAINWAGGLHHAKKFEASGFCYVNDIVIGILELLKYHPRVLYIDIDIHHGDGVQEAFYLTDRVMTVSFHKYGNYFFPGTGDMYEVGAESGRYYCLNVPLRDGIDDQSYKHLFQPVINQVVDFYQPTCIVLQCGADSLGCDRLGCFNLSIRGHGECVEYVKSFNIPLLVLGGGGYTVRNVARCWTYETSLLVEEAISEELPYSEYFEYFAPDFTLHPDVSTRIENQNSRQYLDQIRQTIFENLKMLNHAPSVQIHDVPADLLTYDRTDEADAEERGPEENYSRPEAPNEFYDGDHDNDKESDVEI
Chain of Histone deacetylase 3/Nuclear receptor corepressor 2 (HDAC3/NCoR2) (Q9Y618 whole entry, further chain, the tested form may be a part): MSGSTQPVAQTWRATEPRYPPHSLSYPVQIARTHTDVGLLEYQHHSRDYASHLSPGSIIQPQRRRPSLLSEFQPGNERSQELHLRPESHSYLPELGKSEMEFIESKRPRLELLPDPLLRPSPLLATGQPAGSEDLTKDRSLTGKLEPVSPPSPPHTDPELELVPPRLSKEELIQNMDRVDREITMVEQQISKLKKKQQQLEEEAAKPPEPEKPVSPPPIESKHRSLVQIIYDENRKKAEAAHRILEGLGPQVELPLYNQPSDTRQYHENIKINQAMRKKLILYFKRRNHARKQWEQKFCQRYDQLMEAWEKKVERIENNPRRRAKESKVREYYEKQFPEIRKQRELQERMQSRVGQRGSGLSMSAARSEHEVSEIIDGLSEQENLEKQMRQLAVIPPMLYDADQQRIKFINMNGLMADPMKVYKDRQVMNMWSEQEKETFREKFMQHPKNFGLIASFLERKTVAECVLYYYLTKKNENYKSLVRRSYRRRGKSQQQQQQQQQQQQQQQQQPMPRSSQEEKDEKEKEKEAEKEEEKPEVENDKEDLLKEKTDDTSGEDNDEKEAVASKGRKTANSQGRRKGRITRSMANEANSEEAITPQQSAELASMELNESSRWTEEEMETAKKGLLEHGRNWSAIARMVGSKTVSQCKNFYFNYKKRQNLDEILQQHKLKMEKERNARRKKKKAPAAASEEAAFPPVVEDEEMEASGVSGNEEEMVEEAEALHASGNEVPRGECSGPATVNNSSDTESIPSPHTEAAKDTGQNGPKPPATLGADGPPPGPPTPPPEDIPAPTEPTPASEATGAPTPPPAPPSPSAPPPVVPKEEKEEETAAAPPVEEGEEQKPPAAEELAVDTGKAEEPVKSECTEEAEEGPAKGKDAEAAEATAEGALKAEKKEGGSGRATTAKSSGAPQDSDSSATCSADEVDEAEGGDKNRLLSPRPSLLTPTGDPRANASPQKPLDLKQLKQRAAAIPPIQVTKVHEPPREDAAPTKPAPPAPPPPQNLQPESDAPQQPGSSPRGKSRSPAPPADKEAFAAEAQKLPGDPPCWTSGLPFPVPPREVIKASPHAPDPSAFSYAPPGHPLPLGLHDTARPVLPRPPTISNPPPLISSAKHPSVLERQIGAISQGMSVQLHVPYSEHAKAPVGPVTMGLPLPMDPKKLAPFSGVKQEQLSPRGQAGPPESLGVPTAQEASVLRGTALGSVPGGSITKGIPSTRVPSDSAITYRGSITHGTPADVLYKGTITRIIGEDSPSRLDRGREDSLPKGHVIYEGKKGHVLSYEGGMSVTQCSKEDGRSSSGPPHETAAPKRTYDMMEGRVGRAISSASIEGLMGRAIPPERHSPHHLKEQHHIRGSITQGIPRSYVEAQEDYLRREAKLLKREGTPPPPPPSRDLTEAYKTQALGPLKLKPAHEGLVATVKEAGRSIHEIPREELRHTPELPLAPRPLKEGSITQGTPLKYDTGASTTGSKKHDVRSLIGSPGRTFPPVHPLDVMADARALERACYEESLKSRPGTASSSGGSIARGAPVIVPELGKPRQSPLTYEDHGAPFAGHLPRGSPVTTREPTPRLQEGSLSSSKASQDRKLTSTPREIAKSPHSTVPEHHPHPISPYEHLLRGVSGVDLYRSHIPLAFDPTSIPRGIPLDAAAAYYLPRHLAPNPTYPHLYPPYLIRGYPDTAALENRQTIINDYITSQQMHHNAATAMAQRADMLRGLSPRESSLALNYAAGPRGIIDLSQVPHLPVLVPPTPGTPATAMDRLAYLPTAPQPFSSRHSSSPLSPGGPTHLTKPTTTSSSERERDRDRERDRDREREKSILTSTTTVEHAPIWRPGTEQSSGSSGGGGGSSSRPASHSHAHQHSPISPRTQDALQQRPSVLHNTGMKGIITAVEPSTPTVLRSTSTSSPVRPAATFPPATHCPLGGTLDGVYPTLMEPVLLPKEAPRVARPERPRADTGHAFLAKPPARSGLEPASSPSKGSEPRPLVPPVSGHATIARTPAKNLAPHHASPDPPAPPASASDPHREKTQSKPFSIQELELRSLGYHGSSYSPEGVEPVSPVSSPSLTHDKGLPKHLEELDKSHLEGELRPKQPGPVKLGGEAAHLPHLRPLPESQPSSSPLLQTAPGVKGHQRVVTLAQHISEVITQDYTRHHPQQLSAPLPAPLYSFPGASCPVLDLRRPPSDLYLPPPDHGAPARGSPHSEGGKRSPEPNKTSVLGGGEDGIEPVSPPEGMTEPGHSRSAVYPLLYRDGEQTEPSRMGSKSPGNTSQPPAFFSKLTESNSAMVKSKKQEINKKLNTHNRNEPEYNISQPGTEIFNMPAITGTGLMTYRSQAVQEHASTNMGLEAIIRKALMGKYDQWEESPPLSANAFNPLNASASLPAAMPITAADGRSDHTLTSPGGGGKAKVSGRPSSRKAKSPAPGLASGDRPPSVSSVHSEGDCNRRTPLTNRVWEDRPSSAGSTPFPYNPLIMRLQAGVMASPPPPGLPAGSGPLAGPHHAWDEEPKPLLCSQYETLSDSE

Histone deacetylase 1 [3] = biological target: T1, Histone deacetylase 1 (Homo sapiens, UniProt Q13547); assay: Inhibition of human HDAC1 using p53 (379 to 382 residues) derived fluorogenic peptide RHKKAc
T1 sequence (Q13547 whole entry, the tested form may be a part): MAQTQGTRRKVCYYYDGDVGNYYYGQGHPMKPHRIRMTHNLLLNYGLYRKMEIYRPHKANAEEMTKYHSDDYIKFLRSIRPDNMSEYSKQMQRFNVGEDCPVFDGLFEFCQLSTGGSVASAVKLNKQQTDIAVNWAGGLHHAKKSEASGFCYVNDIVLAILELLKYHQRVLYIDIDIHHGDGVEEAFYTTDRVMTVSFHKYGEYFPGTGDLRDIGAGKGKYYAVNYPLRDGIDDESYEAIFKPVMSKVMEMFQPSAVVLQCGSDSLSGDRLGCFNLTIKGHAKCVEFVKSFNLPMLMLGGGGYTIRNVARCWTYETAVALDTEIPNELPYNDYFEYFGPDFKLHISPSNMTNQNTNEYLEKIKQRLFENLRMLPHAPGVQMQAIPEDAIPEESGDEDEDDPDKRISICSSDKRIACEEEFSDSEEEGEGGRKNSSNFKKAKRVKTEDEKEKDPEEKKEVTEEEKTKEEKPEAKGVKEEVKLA

[4] = biological target: Histone deacetylase 3/Nuclear receptor corepressor 2 (HDAC3/NCoR2) (Homo sapiens) (UniProt O15379+Q9Y618); assay: Inhibition of human HDAC3/NCOR2 at 1 uM using p53 (379 to 382 residues) derived fluorogenic peptide RHKKAc; assay type: protein-complex assay; method in brief: as §1
MDA-MB-231 = assay: Inhibition of colony formation of human MDA-MB-231 cells incubated for 48 hrs by crystal violet staining based assay; conditions: MDA-MB-231, 48 h
[5] = biological target: T2, Histone deacetylase 8 (Homo sapiens) (UniProt Q9BY41); assay: Inhibition of human HDAC8 at 1 uM using p53 (379 to 382 residues) derived fluorogenic peptide RHKAcKAc; method in brief: as §1
T2 sequence (whole entry): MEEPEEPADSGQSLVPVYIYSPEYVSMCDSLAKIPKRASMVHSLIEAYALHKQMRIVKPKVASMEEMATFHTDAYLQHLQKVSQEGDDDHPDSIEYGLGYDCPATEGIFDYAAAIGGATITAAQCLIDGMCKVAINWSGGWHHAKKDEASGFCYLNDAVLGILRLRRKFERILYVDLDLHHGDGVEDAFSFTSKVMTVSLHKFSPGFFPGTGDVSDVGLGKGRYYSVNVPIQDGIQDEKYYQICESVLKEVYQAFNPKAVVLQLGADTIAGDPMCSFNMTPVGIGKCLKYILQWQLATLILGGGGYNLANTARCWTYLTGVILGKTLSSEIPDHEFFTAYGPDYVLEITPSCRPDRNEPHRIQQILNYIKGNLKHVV

Histone deacetylase 1 [6] = biological target: T1, Histone deacetylase 1; assay: Inhibition of human HDAC1 at 1 uM using p53 (379 to 382 residues) derived fluorogenic peptide RHKKAc; method in brief: as §1
Histone deacetylase 2 = Histone deacetylase 2 (Homo sapiens, UniProt Q92769); assay: Inhibition of human HDAC2 using p53 (379 to 382 residues) derived fluorogenic peptide RHKKAc
Chain of Histone deacetylase 2 (Q92769 whole entry, the tested form may be a part): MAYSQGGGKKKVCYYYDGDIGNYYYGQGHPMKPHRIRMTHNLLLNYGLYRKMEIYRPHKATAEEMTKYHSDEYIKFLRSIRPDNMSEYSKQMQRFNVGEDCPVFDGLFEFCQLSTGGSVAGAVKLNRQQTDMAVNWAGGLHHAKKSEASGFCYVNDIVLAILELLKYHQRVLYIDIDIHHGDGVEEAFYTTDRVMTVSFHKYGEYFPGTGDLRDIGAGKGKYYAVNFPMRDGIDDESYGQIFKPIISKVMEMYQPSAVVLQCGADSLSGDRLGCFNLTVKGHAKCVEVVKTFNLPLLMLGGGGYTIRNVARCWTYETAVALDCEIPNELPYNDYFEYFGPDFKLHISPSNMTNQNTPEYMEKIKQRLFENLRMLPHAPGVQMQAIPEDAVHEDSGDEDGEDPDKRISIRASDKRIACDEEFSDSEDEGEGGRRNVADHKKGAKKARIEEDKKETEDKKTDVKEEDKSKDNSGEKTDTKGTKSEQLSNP

Chain of Histone deacetylase 5 (Homo sapiens) (Q9UQL6 whole entry, canonical isoform): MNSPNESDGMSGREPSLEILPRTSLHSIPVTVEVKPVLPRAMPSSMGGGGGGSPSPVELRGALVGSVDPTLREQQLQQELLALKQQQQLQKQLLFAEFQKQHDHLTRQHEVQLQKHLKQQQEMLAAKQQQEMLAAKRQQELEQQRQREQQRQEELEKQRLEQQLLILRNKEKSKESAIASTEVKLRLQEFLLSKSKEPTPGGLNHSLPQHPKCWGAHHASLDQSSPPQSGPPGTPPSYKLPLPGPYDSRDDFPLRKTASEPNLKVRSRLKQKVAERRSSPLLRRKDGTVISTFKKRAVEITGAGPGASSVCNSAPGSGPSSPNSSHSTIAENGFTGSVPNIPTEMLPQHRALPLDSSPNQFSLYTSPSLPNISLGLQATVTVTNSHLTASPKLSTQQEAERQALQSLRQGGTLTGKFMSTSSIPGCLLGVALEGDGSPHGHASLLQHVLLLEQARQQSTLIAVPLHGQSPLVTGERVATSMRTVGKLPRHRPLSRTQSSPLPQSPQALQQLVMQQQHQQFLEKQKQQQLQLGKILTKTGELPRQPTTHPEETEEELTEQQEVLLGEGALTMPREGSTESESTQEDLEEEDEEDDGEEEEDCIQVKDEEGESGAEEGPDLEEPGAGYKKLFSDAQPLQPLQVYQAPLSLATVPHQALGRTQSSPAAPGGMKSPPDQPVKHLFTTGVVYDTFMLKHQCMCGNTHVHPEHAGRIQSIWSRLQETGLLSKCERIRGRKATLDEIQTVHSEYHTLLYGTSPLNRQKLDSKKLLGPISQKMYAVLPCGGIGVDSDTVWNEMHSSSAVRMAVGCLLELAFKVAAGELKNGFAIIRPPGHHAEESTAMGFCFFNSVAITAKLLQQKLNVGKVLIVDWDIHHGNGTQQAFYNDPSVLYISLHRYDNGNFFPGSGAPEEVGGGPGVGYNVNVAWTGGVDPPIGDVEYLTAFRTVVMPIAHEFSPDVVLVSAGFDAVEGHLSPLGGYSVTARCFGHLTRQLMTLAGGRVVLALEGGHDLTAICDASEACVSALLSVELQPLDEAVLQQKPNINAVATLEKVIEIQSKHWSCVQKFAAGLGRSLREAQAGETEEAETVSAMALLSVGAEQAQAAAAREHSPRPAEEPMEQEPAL

inhibition [1]: 0% | IC50 [2]: 350 nM | IC50 (Histone deacetylase 1 [3]): > 10000 nM | inhibition [4]: 87% | IC50 (MDA-MB-231): 500 to 1000 nM | inhibition [5]: 0% | inhibition (Histone deacetylase 1 [6]): 8% | IC50 (Histone deacetylase 2): > 10000 nM
SMILES: CC(C)(C(=O)Nc1ccc(C(=O)Nc2ccc(F)cc2N)cc1)c1ccccc1
